Reference: ChEMBL document CHEMBL2424622, “Development of amino-pyrimidine inhibitors of c-Jun N-terminal kinase (JNK): kinase profiling guided optimization of a 1,2,3-benzotriazole lead” (Bioorg Med Chem Lett, 2013)

How the values were obtained:
[1] = target: Ephrin type-A receptor 7 (Homo sapiens) (UniProt Q15375); test: Competitive binding affinity to EPHA7 (unknown origin) at 10 uM in presence of ATP relative to control
Procedure, shortened: (§1)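 In vitro ATP-site competition binding assay, part of profiling against a diverse panel of 128 kinases. Each compound was tested at a single concentration of 10 µM. Kinome selectivity was summarized as S15 selectivity scores.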

[2] = target: Casein kinase I isoform gamma-1 (Homo sapiens) (UniProt Q9HCP0); test: Competitive binding affinity to CSNK1G1 (unknown origin) at 10 uM in presence of ATP relative to control
[3] = target: T1, Membrane-associated tyrosine- and threonine-specific cdc2-inhibitory kinase (Homo sapiens) (UniProt Q99640); test: Competitive binding affinity to PKMYT1 (unknown origin) at 10 uM in presence of ATP relative to control
T1 sequence (whole entry): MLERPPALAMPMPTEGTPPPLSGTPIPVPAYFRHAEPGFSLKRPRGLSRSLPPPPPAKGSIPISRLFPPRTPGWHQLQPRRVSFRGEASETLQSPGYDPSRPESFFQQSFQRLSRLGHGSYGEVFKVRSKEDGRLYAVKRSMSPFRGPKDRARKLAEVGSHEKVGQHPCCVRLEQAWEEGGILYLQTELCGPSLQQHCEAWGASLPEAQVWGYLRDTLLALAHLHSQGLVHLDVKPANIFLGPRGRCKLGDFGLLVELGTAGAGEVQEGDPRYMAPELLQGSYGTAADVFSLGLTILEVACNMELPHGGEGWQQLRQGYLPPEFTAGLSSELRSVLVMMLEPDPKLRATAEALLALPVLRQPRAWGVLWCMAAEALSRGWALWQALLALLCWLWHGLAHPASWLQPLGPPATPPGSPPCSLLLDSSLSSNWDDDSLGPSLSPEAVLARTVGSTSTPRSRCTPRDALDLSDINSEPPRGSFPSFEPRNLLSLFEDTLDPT
Procedure, shortened: (§2)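 In vitro ATP-site competition binding assay across a diverse panel of 128 kinases, with compound tested at a single concentration. Kinase selectivity scores (S15) were calculated from the panel profiles.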

[4] = target: Serine/threonine-protein kinase PAK 6 (Homo sapiens) (UniProt Q9NQU5); test: Competitive binding affinity to PAK6 (unknown origin) at 10 uM in presence of ATP relative to control; procedure, shortened: as §2
[5] = target: Serine/threonine-protein kinase PAK 1 (Homo sapiens) (UniProt Q13153); test: Competitive binding affinity to PAK1 (unknown origin) at 10 uM in presence of ATP relative to control; procedure, shortened: as §2
[6] = target: T2, Serine/threonine-protein kinase Nek9 (Homo sapiens) (UniProt Q8TD19); test: Competitive binding affinity to NEK9 (unknown origin) at 10 uM in presence of ATP relative to control; procedure, shortened: as §2
T2 sequence (whole entry): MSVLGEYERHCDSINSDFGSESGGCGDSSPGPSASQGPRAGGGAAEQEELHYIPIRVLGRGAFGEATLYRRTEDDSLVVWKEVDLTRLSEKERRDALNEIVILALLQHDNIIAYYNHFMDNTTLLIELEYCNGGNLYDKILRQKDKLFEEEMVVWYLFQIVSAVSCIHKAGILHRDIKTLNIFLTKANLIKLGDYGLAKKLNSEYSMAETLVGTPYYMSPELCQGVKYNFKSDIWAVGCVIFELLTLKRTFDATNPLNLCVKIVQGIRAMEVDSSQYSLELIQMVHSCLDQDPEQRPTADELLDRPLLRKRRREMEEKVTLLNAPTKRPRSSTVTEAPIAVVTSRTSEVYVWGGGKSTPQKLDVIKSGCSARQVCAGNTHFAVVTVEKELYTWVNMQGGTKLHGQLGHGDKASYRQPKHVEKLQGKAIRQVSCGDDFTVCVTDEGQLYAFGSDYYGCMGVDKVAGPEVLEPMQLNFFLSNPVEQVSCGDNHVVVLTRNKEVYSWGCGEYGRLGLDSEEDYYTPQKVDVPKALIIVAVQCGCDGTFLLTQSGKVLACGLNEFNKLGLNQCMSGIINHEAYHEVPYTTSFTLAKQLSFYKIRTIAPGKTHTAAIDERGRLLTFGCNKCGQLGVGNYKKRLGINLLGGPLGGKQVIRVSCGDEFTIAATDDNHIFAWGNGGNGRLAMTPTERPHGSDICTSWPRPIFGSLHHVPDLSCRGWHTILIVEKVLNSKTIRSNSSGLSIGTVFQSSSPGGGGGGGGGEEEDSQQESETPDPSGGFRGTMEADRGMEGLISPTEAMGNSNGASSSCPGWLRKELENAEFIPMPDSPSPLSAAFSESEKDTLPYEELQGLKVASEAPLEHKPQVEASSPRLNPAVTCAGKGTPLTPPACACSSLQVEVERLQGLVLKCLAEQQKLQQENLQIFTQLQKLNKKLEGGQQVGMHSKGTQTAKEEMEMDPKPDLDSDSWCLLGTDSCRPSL

[7] = target: Mast/stem cell growth factor receptor Kit (Homo sapiens) (UniProt P10721); test: Competitive binding affinity to KIT (unknown origin) at 10 uM in presence of ATP relative to control; procedure, shortened: as §1
Sequence of Mast/stem cell growth factor receptor Kit (Homo sapiens) (P10721 whole entry): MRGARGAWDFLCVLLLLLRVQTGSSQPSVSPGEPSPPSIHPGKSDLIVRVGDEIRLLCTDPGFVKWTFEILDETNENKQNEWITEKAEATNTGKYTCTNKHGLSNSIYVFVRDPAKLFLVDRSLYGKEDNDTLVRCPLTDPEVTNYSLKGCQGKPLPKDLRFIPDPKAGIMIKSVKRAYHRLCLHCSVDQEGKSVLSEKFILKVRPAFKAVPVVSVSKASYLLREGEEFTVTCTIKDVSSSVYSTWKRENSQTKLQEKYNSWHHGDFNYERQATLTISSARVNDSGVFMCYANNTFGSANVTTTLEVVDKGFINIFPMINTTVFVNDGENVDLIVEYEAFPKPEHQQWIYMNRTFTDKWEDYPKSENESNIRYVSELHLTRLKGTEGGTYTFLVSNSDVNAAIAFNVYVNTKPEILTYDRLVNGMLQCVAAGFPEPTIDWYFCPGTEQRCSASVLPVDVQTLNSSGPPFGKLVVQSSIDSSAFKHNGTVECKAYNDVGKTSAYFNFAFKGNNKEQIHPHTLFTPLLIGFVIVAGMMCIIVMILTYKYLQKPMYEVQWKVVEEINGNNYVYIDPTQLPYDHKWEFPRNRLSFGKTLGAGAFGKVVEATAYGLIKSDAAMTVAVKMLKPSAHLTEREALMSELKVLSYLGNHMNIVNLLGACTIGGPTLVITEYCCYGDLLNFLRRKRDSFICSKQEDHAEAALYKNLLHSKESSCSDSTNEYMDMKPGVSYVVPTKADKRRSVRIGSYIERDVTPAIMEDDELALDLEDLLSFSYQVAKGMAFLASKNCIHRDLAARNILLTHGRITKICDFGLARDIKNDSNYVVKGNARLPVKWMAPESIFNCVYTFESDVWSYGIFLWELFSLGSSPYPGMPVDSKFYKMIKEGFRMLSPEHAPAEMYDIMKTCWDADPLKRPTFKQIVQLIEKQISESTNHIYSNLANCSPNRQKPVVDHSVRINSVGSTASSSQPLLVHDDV

Sequence of Serine/threonine-protein kinase PAK 1 (Homo sapiens) (Q13153 whole entry): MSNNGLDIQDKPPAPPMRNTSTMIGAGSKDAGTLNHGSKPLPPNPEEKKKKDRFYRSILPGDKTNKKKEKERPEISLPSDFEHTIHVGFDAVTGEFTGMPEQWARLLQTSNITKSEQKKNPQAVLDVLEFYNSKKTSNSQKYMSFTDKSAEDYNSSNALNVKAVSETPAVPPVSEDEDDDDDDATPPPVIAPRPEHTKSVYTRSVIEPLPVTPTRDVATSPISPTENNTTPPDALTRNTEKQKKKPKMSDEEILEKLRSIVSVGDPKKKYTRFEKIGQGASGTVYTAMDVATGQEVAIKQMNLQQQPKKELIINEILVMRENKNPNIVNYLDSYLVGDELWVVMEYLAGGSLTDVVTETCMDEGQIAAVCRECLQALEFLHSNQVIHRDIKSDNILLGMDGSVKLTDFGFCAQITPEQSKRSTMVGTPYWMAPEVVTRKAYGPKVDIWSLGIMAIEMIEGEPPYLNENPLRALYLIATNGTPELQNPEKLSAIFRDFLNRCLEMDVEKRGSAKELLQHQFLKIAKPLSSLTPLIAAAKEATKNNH
Sequence of Casein kinase I isoform gamma-1 (Homo sapiens) (Q9HCP0 whole entry, looked up, canonical isoform): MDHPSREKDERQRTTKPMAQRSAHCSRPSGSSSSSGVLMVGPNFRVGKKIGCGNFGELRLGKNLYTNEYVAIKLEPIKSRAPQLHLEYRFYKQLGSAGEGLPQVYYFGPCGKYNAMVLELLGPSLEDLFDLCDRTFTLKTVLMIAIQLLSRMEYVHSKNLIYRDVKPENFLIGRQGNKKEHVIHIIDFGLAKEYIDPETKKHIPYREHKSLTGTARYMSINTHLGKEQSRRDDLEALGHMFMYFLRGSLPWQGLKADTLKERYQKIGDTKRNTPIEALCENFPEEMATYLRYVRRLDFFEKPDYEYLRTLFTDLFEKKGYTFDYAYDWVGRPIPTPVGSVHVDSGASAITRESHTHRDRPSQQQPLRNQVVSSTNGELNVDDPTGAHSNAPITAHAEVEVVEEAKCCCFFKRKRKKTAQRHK
Sequence of Serine/threonine-protein kinase PAK 6 (Homo sapiens) (Q9NQU5 whole entry, looked up): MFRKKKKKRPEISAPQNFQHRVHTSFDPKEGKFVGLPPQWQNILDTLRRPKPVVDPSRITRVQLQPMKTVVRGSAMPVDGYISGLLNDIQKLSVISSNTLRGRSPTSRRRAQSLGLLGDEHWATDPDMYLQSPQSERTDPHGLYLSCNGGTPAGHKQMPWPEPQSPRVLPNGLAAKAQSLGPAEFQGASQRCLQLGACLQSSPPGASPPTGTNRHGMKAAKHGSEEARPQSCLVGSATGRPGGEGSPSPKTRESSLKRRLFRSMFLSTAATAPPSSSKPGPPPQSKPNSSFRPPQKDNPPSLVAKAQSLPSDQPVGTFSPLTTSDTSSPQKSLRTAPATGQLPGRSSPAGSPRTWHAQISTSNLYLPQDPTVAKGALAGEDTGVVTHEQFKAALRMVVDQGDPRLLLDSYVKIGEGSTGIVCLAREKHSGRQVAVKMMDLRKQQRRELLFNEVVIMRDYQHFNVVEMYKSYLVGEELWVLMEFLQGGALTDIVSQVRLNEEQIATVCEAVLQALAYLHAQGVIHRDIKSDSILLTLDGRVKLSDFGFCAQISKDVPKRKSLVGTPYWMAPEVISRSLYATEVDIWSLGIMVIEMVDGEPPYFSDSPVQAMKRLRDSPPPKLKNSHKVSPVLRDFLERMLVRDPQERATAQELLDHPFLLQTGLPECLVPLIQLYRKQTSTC
Sequence of Ephrin type-A receptor 7 (Homo sapiens) (Q15375 28-998 limits assumed): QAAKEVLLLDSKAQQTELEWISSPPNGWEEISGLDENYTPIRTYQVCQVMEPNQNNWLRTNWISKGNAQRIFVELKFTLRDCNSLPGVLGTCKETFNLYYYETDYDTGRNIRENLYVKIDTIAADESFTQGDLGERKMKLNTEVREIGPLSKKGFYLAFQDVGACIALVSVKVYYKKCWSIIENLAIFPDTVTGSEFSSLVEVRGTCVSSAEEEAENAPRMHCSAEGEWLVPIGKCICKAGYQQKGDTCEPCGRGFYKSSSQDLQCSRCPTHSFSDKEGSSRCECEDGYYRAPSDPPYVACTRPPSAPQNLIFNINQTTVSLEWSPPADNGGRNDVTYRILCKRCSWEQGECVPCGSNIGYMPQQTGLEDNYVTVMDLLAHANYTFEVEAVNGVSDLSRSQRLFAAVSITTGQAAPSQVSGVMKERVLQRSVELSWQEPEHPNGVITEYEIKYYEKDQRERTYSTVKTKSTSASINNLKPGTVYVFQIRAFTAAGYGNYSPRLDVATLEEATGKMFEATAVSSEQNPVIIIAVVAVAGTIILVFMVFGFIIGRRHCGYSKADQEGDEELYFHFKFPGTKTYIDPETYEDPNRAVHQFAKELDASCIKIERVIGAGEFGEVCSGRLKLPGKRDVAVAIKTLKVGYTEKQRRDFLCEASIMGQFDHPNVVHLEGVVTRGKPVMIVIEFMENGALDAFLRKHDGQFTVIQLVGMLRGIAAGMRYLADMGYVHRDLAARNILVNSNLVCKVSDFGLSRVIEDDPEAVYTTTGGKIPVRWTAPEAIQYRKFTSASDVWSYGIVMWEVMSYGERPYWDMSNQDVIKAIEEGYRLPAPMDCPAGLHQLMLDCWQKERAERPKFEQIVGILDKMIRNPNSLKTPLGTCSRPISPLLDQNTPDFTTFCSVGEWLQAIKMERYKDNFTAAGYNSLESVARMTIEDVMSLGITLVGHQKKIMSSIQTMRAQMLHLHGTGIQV

inhibition [1] [%] | inhibition [2] [%] | inhibition [3] [%] | inhibition [4] [%] | inhibition [5] [%] | inhibition [7] [%] | Structure (SMILES) | inhibition [6] [%]
< 50 | < 50 | < 50 | < 50 | < 50 | 91 | O[C@H]1CC[C@H](Nc2nccc(-n3ncc4ccccc43)n2)CC1 | < 50
< 50 | < 50 | < 50 | < 50 | < 50 | 72 | O[C@H]1CC[C@H](Nc2nccc(-n3ccc4ccccc43)n2)CC1 | < 50
< 50 | 100 | < 50 | < 50 | < 50 | 72 | N[C@H]1CC[C@H](Nc2nccc(-n3nnc4ccccc43)n2)CC1 | < 50
95 | 92 | 89 | 86 | 68 | 98 | O[C@H]1CC[C@H](Nc2nccc(-c3n[nH]c4ccccc34)n2)CC1 | < 50
< 50 | 97 | < 50 | < 50 | < 50 | 86 | O[C@H]1CC[C@H](Nc2nccc(-n3nnc4ccccc43)n2)CC1 | 81
< 50 | 75 | < 50 | < 50 | < 50 | 67 | O=C([C@H]1CC[C@H](Nc2nccc(-n3nnc4ccccc43)n2)CC1)N1CCOCC1 | < 50
